How the values were obtained:
Type in all cases: functional
[1] = Growth inhibition of human RPMI8226 cells incubated for 48 hrs by sulforhodamine B assay; conditions: RPMI-8226, 48 h
Method in brief: (§1)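 Cells were plated at 5,000–40,000 per well according to doubling time and preincubated 24 h at 37 °C in 5% CO2; time-zero plates were then TCA-fixed. Five concentrations (10-fold or ½-log dilutions, DMSO stock) were incubated 48 h. Cells were TCA-fixed, stained with 0.4% SRB and read at 515 nm. GI50 was taken where [(Ti−Tz)/(C−Tz)]×100 = 50.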

[2] = Growth inhibition of human HOP92 cells incubated for 48 hrs by sulforhodamine B assay; conditions: HOP-92, 48 h
Method in brief: (§2)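 Cells seeded at 5,000–40,000/well according to doubling time and preincubated 24 h at 37 °C, 5% CO2. Time-zero plates were TCA-fixed. DMSO concentrate was diluted in medium with 50 µg/ml gentamicin to give five concentrations (10-fold or ½ log steps), then exposed 48 h. Cells were TCA-fixed, stained with 0.4% SRB and read at 515 nm. Percent growth was taken against time-zero and control; GI50, TGI and LC50 derived.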

[3] = Growth inhibition of human HCC2998 cells incubated for 48 hrs by sulforhodamine B assay; conditions: HCC 2998, 48 h; method in brief: as §2
KM12 [4] = test: Growth inhibition of human KM12 cells incubated for 48 hrs by sulforhodamine B assay; conditions: KM12, 48 h; method in brief: as §1
SK-MEL-5 = test: Growth inhibition of human SK-MEL-5 cells incubated for 48 hrs by sulforhodamine B assay; conditions: SK-MEL-5, 48 h; method in brief: as §1
[5] = Growth inhibition of human OVCAR3 cells assessed as cell growth at 10^-8 M incubated for 48 hrs by sulforhodamine B assay; conditions: OVCAR-3, 48 h, read-out: Activity
786-0 = test: Growth inhibition of human 786-0 cells assessed as cell growth at 10^-8 M incubated for 48 hrs by sulforhodamine B assay; conditions: 786-0, 48 h, read-out: Activity
Method in brief: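 Five-dose assay: five concentrations from 10-fold or ½-log serial dilutions. Cells are plated at 5,000–40,000 per well according to doubling time, grown 24 h, then exposed 48 h at 37 °C, 5% CO₂. Fixed with cold 50% TCA (final addition) for 60 min at 4 °C and stained with 0.4% SRB in 1% acetic acid. Bound dye is solubilized in 10 mM Tris base and read at 515 nm. GI₅₀ is where [(Ti−Tz)/(C−Tz)]×100 = 50, with a time-zero plate as Tz.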

[6] = Growth inhibition of human HCC2998 cells assessed as cell growth at 10^-7 M incubated for 48 hrs by sulforhodamine B assay; conditions: HCC 2998, 48 h, read-out: Activity; method in brief: as §2
CCRF-CEM = test: Growth inhibition of human CCRF-CEM cells assessed as cell growth at 10^-4 M incubated for 48 hrs by sulforhodamine B assay; conditions: read-out: Activity
Method in brief: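 Leukemia line in the five-dose format: five concentrations from 10-fold or ½-log serial dilutions. Plated at 5,000–40,000 cells per well, preincubated 24 h, then compound added for 48 h at 37 °C, 5% CO₂. Sulforhodamine B absorbance read at 515 nm. Growth is computed against time-zero (Tz) and control (C) readings; GI₅₀ is where [(Ti−Tz)/(C−Tz)]×100 = 50.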

KM12 [7] = test: Growth inhibition of human KM12 cells assessed as cell growth at 10^-7 M incubated for 48 hrs by sulforhodamine B assay; conditions: KM12, 48 h, read-out: Activity
[8] = Growth inhibition of human OVCAR8 cells assessed as cell growth at 10^-4 M incubated for 48 hrs by sulforhodamine B assay; conditions: OVCAR-8, 48 h, read-out: Activity
[9] = Growth inhibition of human OVCAR5 cells assessed as cell growth at 10^-7 M incubated for 48 hrs by sulforhodamine B assay; conditions: OVCAR-5, 48 h, read-out: Activity
[10] = Growth inhibition of human SKOV3 cells assessed as cell growth at 10^-7 M incubated for 48 hrs by sulforhodamine B assay; conditions: SK-OV-3, 48 h, read-out: Activity
[11] = Growth inhibition of human UACC257 cells assessed as cell growth at 10 uM incubated for 48 hrs by sulforhodamine B assay; conditions: UACC-257, 48 h, read-out: Activity
[12] = Growth inhibition of human PC3 cells assessed as cell growth at 10 uM incubated for 48 hrs by sulforhodamine B assay; conditions: PC-3, 48 h, read-out: Activity
[13] = Growth inhibition of human DU145 cells assessed as cell growth at 10^-7 M incubated for 48 hrs by sulforhodamine B assay; conditions: DU-145, 48 h, read-out: Activity; method in brief: as §2
[14] = Growth inhibition of human HOP62 cells assessed as cell growth at 10^-6 M incubated for 48 hrs by sulforhodamine B assay; conditions: HOP-62, 48 h, read-out: Activity
HT-29 = test: Growth inhibition of human HT-29 cells assessed as cell growth at 10^-6 M incubated for 48 hrs by sulforhodamine B assay; conditions: HT-29, 48 h, read-out: Activity
NCI/ADR-RES = test: Growth inhibition of human NCI/ADR-RES cells assessed as cell growth at 10^-6 M incubated for 48 hrs by sulforhodamine B assay; conditions: read-out: Activity
MDA-MB-231 = test: Growth inhibition of human MDA-MB-231 cells assessed as cell growth at 10^-6 M incubated for 48 hrs by sulforhodamine B assay; conditions: MDA-MB-231, 48 h, read-out: Activity
[15] = Growth inhibition of human LOXIMVI cells assessed as cell growth at 10^-5 M incubated for 48 hrs by sulforhodamine B assay; conditions: LOX IMVI, read-out: Activity
M14 = test: Growth inhibition of human M14 cells assessed as cell growth at 10^-5 M incubated for 48 hrs by sulforhodamine B assay; conditions: M14, 48 h, read-out: Activity
NCI-H460 = test: Growth inhibition of human NCI-H460 cells assessed as cell growth at 10 uM incubated for 48 hrs by sulforhodamine B assay; conditions: NCI-H460, 48 h, read-out: Activity
KM12 [16] = test: Growth inhibition of human KM12 cells assessed as cell growth at 10 uM incubated for 48 hrs by sulforhodamine B assay; conditions: KM12, 48 h, read-out: Activity
[17] = read-out: LC50 (the source's name)
[18] = read-out: pLC50 (the source's name) (converted)

Compound: c1ccc(-c2nc(Nc3ccc(-c4nc5ccccc5[nH]4)cc3)nc(N3CCOCC3)n2)cc1
- GI50 ([1]; read-out: GI50): 1110 nM
- CC50 [1, 17]: > 100 µM
- TGI ([1]; read-out: TGI): 4.23 µM
- GI50 ([1]; read-out: pGI50 (converted)): 1120 nM
- CC50 [1, 18]: > 100 µM
- TGI ([1]; read-out: pTGI (converted)): 4.27 µM
- GI50 ([2]; read-out: GI50): 1380 nM
- LC50 (concentration killing 50% of starting cells) ([2]; read-out: LC50): 6.73 µM
- TGI ([2]; read-out: TGI): 3.05 µM
- GI50 ([2]; read-out: pGI50 (converted)): 1380 nM
- LC50 (concentration killing 50% of starting cells) ([2]; read-out: pLC50 (converted)): 6.76 µM
- TGI ([2]; read-out: pTGI (converted)): 3.02 µM
- GI50 ([3]; read-out: GI50): 1900 nM
- TGI ([3]; read-out: TGI): 3.99 µM
- GI50 ([3]; read-out: pGI50 (converted)): 1910 nM
- TGI ([3]; read-out: pTGI (converted)): 3.98 µM
- GI50 (KM12 [4]; read-out: GI50): 1620 nM
- CC50 (KM12 [4]; [17]): 6.3 µM
- TGI (KM12 [4]; read-out: TGI): 3.19 µM
- GI50 (KM12 [4]; read-out: pGI50 (converted)): 1620 nM
- CC50 (KM12 [4]; [18]): 6.31 µM
- TGI (KM12 [4]; read-out: pTGI (converted)): 3.16 µM
- GI50 (SK-MEL-5; read-out: GI50): 1690 nM
- CC50 (SK-MEL-5; [17]): 5.9 µM
- TGI (SK-MEL-5; read-out: TGI): 3.15 µM
- GI50 (SK-MEL-5; read-out: pGI50 (converted)): 1700 nM
- CC50 (SK-MEL-5; [18]): 5.89 µM
- TGI (SK-MEL-5; read-out: pTGI (converted)): 3.16 µM
- growth at 0.01 µM [5]: 105%
- growth at 0.01 µM (786-0): 99%
- growth at 0.1 µM [6]: 97%
- growth at 100 µM (CCRF-CEM): -36%
- growth at 0.1 µM (KM12 [7]): 97%
- growth at 100 µM [8]: -61%
- growth at 0.1 µM [9]: 99%
- growth at 0.1 µM [10]: 104%
- growth at 10 µM [11]: -56.4%
- growth at 10 µM [12]: -35.5%
- growth at 0.1 µM [13]: 95%
- growth at 1 µM [14]: 89%
- growth at 1 µM (HT-29): 36%
- growth at 1 µM (NCI/ADR-RES): 81%
- growth at 1 µM (MDA-MB-231): 63%
- growth at 10 µM [15]: -61%
- growth at 10 µM (M14): -80%
- growth at 10 µM (NCI-H460): -67.2%
- growth at 10 µM (KM12 [16]): -76.6%

Reference: ChEMBL document CHEMBL3808334, “Synthesis and in vitro evaluation of novel triazine analogues as anticancer agents and their interaction studies with bovine serum albumin” (Eur J Med Chem, 2016)
